pIC50: −log10 of the molar value.
Key:
Mus musculus [1] = test: Analgesic activity in Swiss albino mouse inflammatory pain model assessed as inhibition of acetic acid-induced writhing at 40 mg/kg, po administered 30 mins prior to acetic acid challenge relative to vehicle-treated control; assay type: functional
In short: (§1)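 Male Swiss albino mice (23–25 g), standard diet, water ad libitum, 23 ± 1 °C, 12 h light/dark cycle, randomised into groups. Compound or vehicle (suspended in 1% carboxymethylcellulose) given orally 30 min before ip 0.6% acetic acid. Writhes counted starting 5 min after injection. Reported as writhe count and % reduction versus vehicle-treated mice. Mean of 10 mice per group.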

Mus musculus [2] = test: Analgesic activity in Swiss albino mouse inflammatory pain model assessed as inhibition of acetic acid-induced writhing at 20 mg/kg, po administered 30 mins prior to acetic acid challenge relative to vehicle-treated control; assay type: functional; in short: as §1
Mus musculus [3] = test: Analgesic activity in Swiss albino mouse inflammatory pain model assessed as inhibition of acetic acid-induced writhing at 10 mg/kg, po administered 30 mins prior to acetic acid challenge relative to vehicle-treated control; assay type: functional; in short: as §1
Mus musculus [4] = test: Analgesic activity in Swiss albino mouse inflammatory pain model assessed as inhibition of acetic acid-induced writhing at 5 mg/kg, po administered 30 mins prior to acetic acid challenge relative to vehicle-treated control; assay type: functional; in short: as §1
[5] = molecular target: T1, Prostaglandin G/H synthase 2 (Mus musculus) (UniProt Q05769); test: Ratio of celecoxib IC50 to compound IC50 for COX2 in mouse J774 cells; assay type: cell-based
T1 sequence (whole entry): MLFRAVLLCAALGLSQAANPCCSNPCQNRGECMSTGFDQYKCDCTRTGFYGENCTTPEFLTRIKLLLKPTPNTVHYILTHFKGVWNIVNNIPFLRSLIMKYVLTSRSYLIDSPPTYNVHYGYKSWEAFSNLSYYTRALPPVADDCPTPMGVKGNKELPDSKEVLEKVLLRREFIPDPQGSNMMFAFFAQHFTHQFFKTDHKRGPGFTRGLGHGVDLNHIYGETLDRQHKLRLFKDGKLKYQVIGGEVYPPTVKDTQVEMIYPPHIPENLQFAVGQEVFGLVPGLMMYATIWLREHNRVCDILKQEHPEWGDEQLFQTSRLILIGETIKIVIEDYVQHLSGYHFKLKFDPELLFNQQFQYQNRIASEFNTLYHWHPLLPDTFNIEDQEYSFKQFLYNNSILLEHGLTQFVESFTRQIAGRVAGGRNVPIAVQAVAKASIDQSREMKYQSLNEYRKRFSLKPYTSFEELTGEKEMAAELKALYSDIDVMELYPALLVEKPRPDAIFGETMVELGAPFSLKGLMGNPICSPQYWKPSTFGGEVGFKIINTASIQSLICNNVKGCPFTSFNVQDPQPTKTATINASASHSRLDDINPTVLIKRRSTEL
In short: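 The COX-2 IC50 was measured in J774 cells stimulated 24 h with E. coli LPS (10 µg/mL) with or without compound (0.01–10 µM). Supernatant PGE2 by RIA; triplicate wells, mean of three experiments; IC50 from a sigmoidal variable-slope fit. Celecoxib served as the reference for the index.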

J774 = test: Selectivity index, ratio of IC50 for COX1 in mouse J774 cells to IC50 for COX2 in mouse J774 cells; assay type: cell-based
[6] = molecular target: T2, Prostaglandin G/H synthase 2 (Mus musculus, UniProt Q05769); test: Inhibition of COX2 in mouse J774 cells assessed as inhibition of LPS-induced PGE2 production by radioimmunoassay; assay type: cell-based
T2 sequence (Q05769 whole entry): T1 sequence (whole entry)

[7] = molecular target: T3, Prostaglandin G/H synthase 1 (Mus musculus, UniProt P22437); test: Inhibition of COX1 in mouse J774 cells using arachidonic acid as substrate assessed as inhibition of PGE2 production incubated for 15 mins prior to substrate addition measured after 30 mins by radioimmunoassay; assay type: cell-based
T3 sequence (P22437 whole entry): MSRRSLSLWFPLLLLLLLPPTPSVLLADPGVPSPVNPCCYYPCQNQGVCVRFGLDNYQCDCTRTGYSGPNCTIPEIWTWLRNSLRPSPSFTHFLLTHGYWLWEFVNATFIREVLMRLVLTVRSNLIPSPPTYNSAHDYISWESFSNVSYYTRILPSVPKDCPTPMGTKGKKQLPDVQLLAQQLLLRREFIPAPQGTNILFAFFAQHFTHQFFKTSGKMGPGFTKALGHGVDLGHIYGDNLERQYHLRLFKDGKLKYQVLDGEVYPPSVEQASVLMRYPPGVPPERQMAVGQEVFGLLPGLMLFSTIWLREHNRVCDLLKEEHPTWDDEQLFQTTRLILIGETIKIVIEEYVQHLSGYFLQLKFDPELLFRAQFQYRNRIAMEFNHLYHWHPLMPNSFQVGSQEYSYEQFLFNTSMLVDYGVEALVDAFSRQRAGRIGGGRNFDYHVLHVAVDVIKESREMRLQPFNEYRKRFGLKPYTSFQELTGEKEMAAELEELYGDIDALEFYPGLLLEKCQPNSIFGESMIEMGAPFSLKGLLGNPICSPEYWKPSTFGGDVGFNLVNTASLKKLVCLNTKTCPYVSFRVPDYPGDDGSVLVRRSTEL
In short: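 J774 cells allowed to adhere 2 h at 37 °C, 5% CO2; medium swapped for FBS-free medium just before use. Pre-treatment with compounds (0.01–10 µM) for 15 min, then 30 min at 37 °C with 15 µM arachidonic acid to activate constitutive COX-1. Supernatant PGE2 by RIA; triplicate wells, mean of three experiments as % inhibition vs control; IC50 from sigmoidal variable-slope fit.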

Homo sapiens = species: Homo sapiens; test: Selectivity ratio of IC50 for platelet COX1 in human whole blood to IC50 for monocyte COX2 in human whole blood; assay type: tissue-based
[8] = molecular target: Prostaglandin G/H synthase 1 (Homo sapiens, UniProt P23219); assay type: tissue-based, Blood
Sequence of Prostaglandin G/H synthase 1 (Homo sapiens, UniProt P23219) (P23219 whole entry): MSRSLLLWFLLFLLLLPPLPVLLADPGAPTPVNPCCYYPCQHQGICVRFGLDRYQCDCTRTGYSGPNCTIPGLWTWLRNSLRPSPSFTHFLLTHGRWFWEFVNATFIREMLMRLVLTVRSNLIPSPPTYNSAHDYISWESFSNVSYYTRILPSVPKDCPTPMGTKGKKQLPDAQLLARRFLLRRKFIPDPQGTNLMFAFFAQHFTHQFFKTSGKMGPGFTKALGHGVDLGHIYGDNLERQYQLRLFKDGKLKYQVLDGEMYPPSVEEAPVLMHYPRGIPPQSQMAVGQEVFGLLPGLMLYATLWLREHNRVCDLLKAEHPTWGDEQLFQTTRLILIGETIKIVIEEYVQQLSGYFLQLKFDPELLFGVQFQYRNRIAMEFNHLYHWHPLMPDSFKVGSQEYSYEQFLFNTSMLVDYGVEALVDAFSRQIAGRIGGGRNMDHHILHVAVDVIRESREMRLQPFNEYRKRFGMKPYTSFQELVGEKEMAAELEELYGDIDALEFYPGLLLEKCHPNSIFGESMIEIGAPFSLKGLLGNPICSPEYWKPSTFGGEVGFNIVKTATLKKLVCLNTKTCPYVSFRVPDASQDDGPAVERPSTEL

[9] = molecular target: T4, Prostaglandin G/H synthase 2 (Homo sapiens, UniProt P35354); parameters: species or system Blood
T4 sequence (P35354 whole entry): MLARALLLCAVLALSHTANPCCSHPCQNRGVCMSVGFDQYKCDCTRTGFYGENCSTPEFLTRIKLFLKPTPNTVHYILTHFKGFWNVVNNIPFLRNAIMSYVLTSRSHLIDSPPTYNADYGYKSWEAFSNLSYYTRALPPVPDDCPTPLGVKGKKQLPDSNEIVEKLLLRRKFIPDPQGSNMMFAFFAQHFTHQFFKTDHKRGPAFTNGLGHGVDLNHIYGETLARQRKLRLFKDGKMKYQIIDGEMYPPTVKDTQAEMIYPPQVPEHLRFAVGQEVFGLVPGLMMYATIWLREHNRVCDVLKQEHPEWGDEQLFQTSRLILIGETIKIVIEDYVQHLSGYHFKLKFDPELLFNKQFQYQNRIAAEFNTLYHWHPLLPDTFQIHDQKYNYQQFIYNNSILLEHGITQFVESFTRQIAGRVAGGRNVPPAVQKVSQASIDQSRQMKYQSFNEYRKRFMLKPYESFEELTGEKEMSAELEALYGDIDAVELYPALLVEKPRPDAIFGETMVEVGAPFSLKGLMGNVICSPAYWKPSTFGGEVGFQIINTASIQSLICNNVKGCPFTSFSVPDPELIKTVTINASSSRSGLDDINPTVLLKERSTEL

Mus musculus [10] = test: Analgesic activity in Swiss albino mouse inflammatory pain model assessed as inhibition of acetic acid-induced writhing at 1 mg/kg, po administered 30 mins prior to acetic acid challenge relative to vehicle-treated control; assay type: functional; in short: as §1

| Structure (SMILES) | inhibition in vivo at 40 mg/kg (Mus musculus [1]) [%] | inhibition in vivo at 20 mg/kg (Mus musculus [2]) [%] | inhibition in vivo at 10 mg/kg (Mus musculus [3]) [%] | inhibition in vivo at 5 mg/kg (Mus musculus [4]) [%] | Ratio IC50 [5] | Ratio IC50 (J774) | pIC50 [6] | pIC50 [7] | Ratio IC50 (Homo sapiens) | pIC50 [8] | pIC50 [9] | inhibition in vivo at 1 mg/kg (Mus musculus [10]) [%] |
| --- | --- | --- | --- | --- | --- | --- | --- | --- | --- | --- | --- | --- |
| Cc1c(C#N)cc(-c2ccc(S(C)(=O)=O)cc2)n1-c1ccc(F)c(F)c1 | 57 | 38 | 19 | 8 | 36 | > 454 | 8.66 | < 5.00 |  |  |  |  |
| Cc1c(C#N)cc(-c2ccc(S(C)(=O)=O)cc2)n1-c1cccc(F)c1 | 38 | 33 | 28 | 21 |  | > 769 | 7.89 | < 5.00 | 38.8 | 4.30 | 5.89 |  |
| Cc1c(/C=N\O)cc(-c2ccc(S(C)(=O)=O)cc2)n1-c1cccc(F)c1 | 45 | 42 | 32 |  |  | > 22.7 | 6.36 | < 5.00 |  |  |  |  |
| Cc1c(C=O)cc(-c2ccc(S(C)(=O)=O)cc2)n1-c1ccc(F)c(F)c1 | 60 | 52 | 53 | 50 |  | > 143 | 7.15 | < 5.00 | 4.8 | 4.15 | 4.83 | 36 |
| Cc1c(/C=N\O)cc(-c2ccc(S(C)(=O)=O)cc2)n1-c1ccc(F)c(F)c1 |  | 27 | 19 | 10 |  | > 62.5 | 6.80 | < 5.00 | 9.3 | 3.79 | 4.76 |  |
| Cc1c(/C=N\O)cc(-c2ccc(S(C)(=O)=O)cc2)n1-c1ccc(F)cc1 | 47 | 41 | 36 | 2 |  | > 27.8 | 6.44 | < 5.00 |  |  |  |  |
| Cc1c(C#N)cc(-c2ccc(S(C)(=O)=O)cc2)n1-c1ccc(F)cc1 | 45 | 33 | 36 | 5 |  |  |  | < 5.00 |  |  |  |  |
| Cc1c(C#N)cc(-c2ccc(S(C)(=O)=O)cc2)n1-c1ccccc1 | 59 | 42 | 28 |  |  | > 27.8 | 6.44 | < 5.00 |  |  |  |  |
| Cc1c(C=O)cc(-c2ccc(S(C)(=O)=O)cc2)n1-c1cccc(F)c1 |  | 44 | 39 |  | 8 | > 1050 | 8.02 | < 5.00 |  |  |  |  |
| Cc1c(C=O)cc(-c2ccc(S(C)(=O)=O)cc2)n1-c1ccc(F)cc1 | 31 | 30 |  | 5 |  |  |  | < 5.00 |  |  |  |  |
| Cc1ccc(-c2cc(C(F)(F)F)nn2-c2ccc(S(N)(=O)=O)cc2)cc1 [CELECOXIB] | 69 | 58 | 57 | 50 |  |  |  |  |  |  |  | 42 |
| Cc1c(C=O)cc(-c2ccc(S(C)(=O)=O)cc2)n1-c1ccccc1 | 30 | 32 | 23 |  |  | > 294 | 7.47 | < 5.00 |  |  |  |  |
| Cc1c(/C=N\O)cc(-c2ccc(S(C)(=O)=O)cc2)n1-c1ccccc1 | 57 | 53 | 27 | 13 |  | > 52.6 | 6.72 | < 5.00 |  |  |  |  |
